Source: PubChem (Broad Institute)
Only a selection was taken, and hits are over-represented in it overall.
A1 apoptosis 2 = compounds inhibiting A1, read as caspase activation. MEF A1-2A-BIM cells, caspase-Glo luminescence, 3 h; percent of clofoctol response, DMSO zero. caspase activation, % (concentration not given with the values). 24,000 tested, under 10 active. AID 2465; in the data active = caspase activation above about 5.9%
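Evaluation: Caspase-3/7 activity from luminescence increase | Assay system: A1-2A-BIM mouse embryonic fibroblasts | Quantity: 2500 MEF cells/well | Medium: RPMI-1640 plus 10% FBS | Detection: Caspase-Glo 3/7 luminescence, 1 h at room temperature | Dosing: 50 nL compound per well, pinned | Timing: Cells settled overnight, compound exposure 3 h at 37 °C, 5% CO2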
INS-1E rescue = rescue of cytokine-induced death in INS-1E beta cells; INS-1E cytokine-induced death, ATP luminescence, 48 h; normalised: neutral wells 0, positive control 100; protection from cytokine-induced ATP loss, % at 10 µM; 0.1% of 20,000 active;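 active = mean replicate protection from cytokine-induced ATP loss at least 50% and at least 75% of replicates each reaching 50%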
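assay system = INS-1E rat insulinoma cells | amount = 8000 cells per well | medium = phenol-red-free RPMI with 5% fetal bovine serum | doses = one compound concentration, pin transfer | timing = 48 h cytokine plus compound treatment, 10 min reagent incubation | also added = IL-1β, TNF-α and IFN-γ cytokine mix | signal = CellTiter-Glo luminescence measuring cellular ATP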
T cruzi HTS = inhibitors of intracellular Trypanosoma cruzi. intracellular Trypanosoma cruzi in host cells, plate reader. activity score (inhibition), % at 5.01 µM. 4.9% of 22,000 active. AID 651903; in the data active = activity score above about 55%;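 note: parasites and compound incubated about four days before reading; 0% = median of neutral control wells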
* marks the source's active call; other numbers are inactive results; . = no result shown.

SMILES	A1 apoptosis 2	INS-1E rescue	T cruzi HTS
C[C@H]1CN([C@@H](C)CO)C(=O)c2cc(NS(=O)(=O)c3ccc(Cl)cc3)ccc2O[C@H]1CN(C)Cc1ccc(C(F)(F)F)cc1	-1	.	.
C[C@@H]1CN([C@H](C)CO)C(=O)Cc2cc(NS(C)(=O)=O)ccc2O[C@@H]1CN(C)Cc1ccc(Cl)c(Cl)c1	.	-13	28
C[C@@H]1CN([C@H](C)CO)C(=O)c2cccc(NS(=O)(=O)c3cn(C)cn3)c2O[C@@H]1CN(C)Cc1ccc(C(=O)O)cc1	.	2	-24
O=C(N/N=C/c1cc(Br)cc(Br)c1O)c1ccccn1	.	-42	78*
C[C@H](CO)N1C[C@H](C)[C@H](CN(C)Cc2ccc(Cl)c(Cl)c2)Oc2ccc(NC(=O)Nc3ccc4c(c3)OCO4)cc2CC1=O	0	-28	80*
C[C@H](CO)N1C[C@H](C)[C@@H](CN(C)C(=O)Nc2ccc(F)cc2)OCCCC[C@H](C)Oc2ccc(NC(=O)c3ccccc3)cc2C1=O	0	.	.
C[C@H]1CN([C@@H](C)CO)C(=O)c2cccc(NC(=O)c3nc4ccccc4s3)c2O[C@@H]1CN(C)S(=O)(=O)c1cccs1	1	-8	25
C[C@@H]1CN([C@@H](C)CO)C(=O)c2cc(NC(=O)Nc3cccc4ccccc34)ccc2O[C@@H]1CN(C)Cc1ccc(Oc2ccccc2)cc1	0	-57	57*
C[C@H](CO)N1C[C@H](C)[C@@H](CN(C)Cc2ccccc2)Oc2c(NC(=O)c3ccncc3)cccc2C1=O	.	-6	79*
C[C@H]1CN([C@@H](C)CO)C(=O)c2cc(NC(=O)C3CCCCC3)ccc2O[C@@H]1CN(C)C(=O)NC1CCCCC1	1	.	-7
C[C@H]1CN([C@@H](C)CO)C(=O)c2cccc(NS(=O)(=O)c3ccc(Cl)cc3)c2O[C@H]1CN(C)Cc1ccc(-c2ccccc2)cc1	.	-37	59*
C[C@@H]1CN([C@H](C)CO)C(=O)Cc2cc(NC(=O)Nc3ccc(C(F)(F)F)cc3)ccc2O[C@H]1CN(C)Cc1ccccc1	.	-8	73*
C[C@H](CO)N1C[C@H](C)[C@H](CN(C)C(=O)Nc2ccccc2)Oc2ncc(C#Cc3cccc(F)c3)cc2C1=O	0	-13	30
C[C@@H]1CN([C@H](C)CO)C(=O)Cc2cc(NS(=O)(=O)c3ccc(F)cc3)ccc2O[C@@H]1CN(C)Cc1ccc2c(c1)OCO2	-2	-2	41
C[C@H]1CN([C@@H](C)CO)C(=O)Cc2cc(NC(=O)Nc3cccc4ccccc34)ccc2O[C@H]1CN(C)S(=O)(=O)c1ccc(F)cc1	.	-5	-2
C[C@H]1CN([C@@H](C)CO)C(=O)c2cccc(NC(=O)NC3CCCCC3)c2O[C@H]1CN(C)Cc1ccc(C(=O)Nc2ccccc2N)cc1	.	-19	60*
C[C@H]1CN([C@@H](C)CO)C(=O)c2cccc(NC(=O)Nc3ccc(C(F)(F)F)cc3)c2O[C@H]1CN(C)C(=O)Nc1ccc(F)cc1	0	-57	60*
C[C@@H]1CN([C@@H](C)CO)C(=O)c2cc(NC(=O)c3ccncc3)ccc2O[C@@H]1CN(C)C(=O)Nc1cccc2ccccc12	0	10	-3
C[C@@H]1CN([C@H](C)CO)C(=O)c2cccc(NS(=O)(=O)c3ccc(Cl)cc3)c2O[C@H]1CN(C)Cc1ccc(-c2ccccc2)cc1	.	-9	33
C[C@H]1CN([C@@H](C)CO)C(=O)Cc2cc(NS(=O)(=O)c3ccc(F)cc3)ccc2O[C@H]1CN(C)Cc1ccc(Oc2ccccc2)cc1	.	-29	33
C[C@@H]1CN([C@H](C)CO)C(=O)Cc2cc(NC(=O)Nc3ccc4c(c3)OCO4)ccc2O[C@H]1CN(C)C(=O)Nc1ccc2c(c1)OCO2	0	2	-12
C[C@@H]1CN([C@H](C)CO)C(=O)c2cccc(NC(=O)c3ccncc3)c2O[C@H]1CN(C)Cc1ccc(C(=O)Nc2ccccc2N)cc1	0	0	9
C[C@H](CO)N1C[C@H](C)[C@H](CN(C)Cc2ccc(C(=O)Nc3ccccc3N)cc2)Oc2c(NC(=O)Nc3ccc4c(c3)OCO4)cccc2C1=O	0	-10	55
C[C@H](CO)N1C[C@H](C)[C@@H](CN(C)Cc2ccc(-c3ccccc3)cc2)Oc2c(NC(=O)NC3CCCCC3)cccc2C1=O	.	-19	68*
Cc1ccc(S(=O)(=O)N(C)C[C@H]2Oc3c(NC(=O)CCCCCC(=O)Nc4ccccc4N)cccc3C(=O)N([C@H](C)CO)C[C@@H]2C)cc1	.	-3	45
C[C@@H]1CN([C@H](C)CO)C(=O)c2cccc(NC(=O)Nc3ccccc3)c2O[C@H]1CN(C)Cc1ccc(Oc2ccccc2)cc1	-1	-20	34
C[C@@H]1CN([C@@H](C)CO)C(=O)Cc2cc(NC(=O)c3ccncc3)ccc2O[C@@H]1CN(C)Cc1ccc(C(=O)Nc2ccccc2N)cc1	2	-13	53
COc1ccc(CN(C)C[C@@H]2Oc3ccc(NS(=O)(=O)c4ccc(Cl)cc4)cc3CC(=O)N([C@@H](C)CO)C[C@@H]2C)cc1	0	2	3
